Measurements pooled from the literature.
Protocols differ between the studies behind these lines. Values after ≈ are worked out from the molar mass of the structure shown.
Organism: Klebsiella pneumoniae

The inhibition zone of `COc1cc(C=Nc2cccc(O)c2)ccc1O` is reported as 15.5 mm (microbial growth, disc diffusion; 2000 µg/mL, 24 h).
The MBC of `CN[C@H](CC(C)C)C(=O)N[C@H]1C(=O)N[C@@H](CC(N)=O)C(=O)N[C@H]2C(=O)N[C@H]3C(=O)N[C@H](C(=O)N[C@H](C(=O)O)c4cc(O)cc(O)c4-c4cc3ccc4O)[C@H](O)c3ccc(c(Cl)c3)Oc3cc2cc(c3O[C@@H]2O[C@H](CO)[C@@H](O)[C@H](O)[C@H]2O[C@H]2C[C@](C)(N)[C@H](O)[C@H](C)O2)Oc2ccc(cc2Cl)[C@H]1O` is reported as 1000 µg/mL (≈ 690 µM) (microbial killing; ATCC27736).
For `CN(C)c1cc(NC(=O)CNC(C)(C)C)c(O)c2c1C[C@H]1C[C@H]3[C@H](N(C)C)C(O)=C(C(N)=O)C(=O)[C@@]3(O)C(O)=C1C2=O`, the MIC was 0.5 µg/mL (microbial growth, broth dilution).
For `Cc1[nH]c(C(=O)Nc2ccc(C(=O)NCC(=O)O)cc2N2CCNCC2)c(Cl)c1Cl.Cl`, the MIC was greater than 32 µg/mL (microbial growth, broth dilution; ATCC700603).
`C[C@@H](O)[C@H]1C(=O)N2C(C(=O)O)=C(S[C@@H]3CN[C@H](C(=O)N(C)C)C3)[C@H](C)[C@H]12` has an MIC90 of 1020 µg/mL (≈ 2670 µM) (microbial growth, broth dilution; clinical isolate).
`O=C(O)c1cn(C2CC2)c2cc(N3CCNCC3)c(F)cc2c1=O` gave an MIC of 32 µM (microbial growth; ATCC700603).
`Cc1[nH]c(C(=O)Nc2ccc(C(=O)NCc3n[nH]c(=O)o3)cc2N2CCN(C(=O)OC(C)(C)C)CC2)c(Cl)c1Cl` gave an MIC of greater than 32 µg/mL (microbial growth, broth dilution; ATCC700603).
The inhibition zone of `COc1cc(C=Nc2ccc([N+](=O)[O-])cc2)ccc1O` is reported as 14.4 mm (microbial growth, disc diffusion; 2000 µg/mL, 24 h).
`CCC(C)CCCC(=O)N[C@@H](CCN)C(=O)N[C@H](C(=O)N[C@@H](CCN)C(=O)N[C@H]1CCNC(=O)[C@H]([C@@H](C)O)NC(=O)[C@H](CCN)NC(=O)[C@H](CCN)NC(=O)[C@H](CC(C)C)NC(=O)[C@@H](CC(C)C)NC(=O)[C@H](CCN)NC1=O)[C@@H](C)O` (stereo partly shown) has an MIC of 0.5 µg/mL (microbial growth, broth dilution).
For `COc1cc(C=Nc2ccc(Cl)cc2Cl)ccc1O`, the inhibition zone was 15 mm (microbial growth, disc diffusion; 2000 µg/mL, 24 h).
`Cc1[nH]c(C(=O)Nc2ccc(C(=O)NCC(=O)O)cc2N2CC[C@@H](N)C2)c(Cl)c1Cl.Cl` gave an MIC of greater than 32 µg/mL (microbial growth, broth dilution; ATCC700603).
For `CC(C)(O/N=C(\C(=O)N[C@@H]1C(=O)N2C(C(=O)[O-])=C(C[n+]3ccccc3)CS[C@H]12)c1csc(N)n1)C(=O)O`, the inhibition zone was 12 mm (microbial growth, disc diffusion; 2000 µg/mL, 24 h).
With `CC(C)(O/N=C(\C(=O)N[C@@H]1C(=O)N2C(C(=O)[O-])=C(C[n+]3ccccc3)CS[C@H]12)c1csc(N)n1)C(=O)O` the MIC was greater than 128 µg/mL (microbial growth, broth dilution; 20 h, clinical isolate).
